As a reminder, the IC50 is the midpoint of a concentration-inhibition curve.

Structures are written as SMILES. Activity calls are given as the source filed them. The calls are words filed in the database; no cut-off is given here.

The results in this text go back to ChEMBL document CHEMBL4725452, “Targeted Covalent Inhibition of Plasmodium FK506 Binding Protein 35” (ACS Med Chem Lett, 2020).

In data set [1] the test system is Plasmodium falciparum. Kind of data set: Antiplasmodial activity against blood stage of Plasmodium falciparum NF54 assessed as parasite growth inhibition.
The nature of data set [2]: Displacement of fluorescent tracer Rap-Gly-BDP from nanoluciferse-tagged Plasmodium falciparum FKBP35 expressed in HEK293T cells incubated for 2 hrs by NanoBRET assay. Type of data set: cell-based. The settings on record: HEK-293T. Summed up:
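HEK293T cells stably expressing N-terminal NanoLuc-FKBP35 (lentiviral, puromycin-selected) plated at 0.2 x 10^6 cells/mL in Opti-MEM and incubated overnight at 37°C, 5% CO2. Rap-Gly-BDP tracer added to 1 µM for 10 min, then test compounds at varying concentrations for 2 h at 37°C. Nano-Glo substrate plus extracellular NanoLuc inhibitor added and read immediately. BRET ratio corrected against no-tracer control.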
In general terms: In BRET a luciferase serves as donor, and the signal depends on an acceptor being close.

Data set [3] deals with Plasmodium falciparum. Kind of data set: Binding affinity to N-terminal 6His-SUMO-tagged Plasmodium falciparum FKBP35 binding domain (FBD35) (Q5-A128) expressed in Escherichia coli BL21 (DE3) cells assessed as change in melting temperature at 40 uM by differential scanning […] analysis. Summed up:
(§1)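 Differential scanning calorimetry. Purified protein (6His-SUMO tag removed) dialyzed into 25 mM HEPES pH 7.8, 150 mM NaCl. Protein at 0.4 mg/mL (6-9 uM), with or without compound at 40 µM, 2% DMSO (v/v). Scanned 25-90 °C, reference scans subtracted. Tm taken as midpoint of the heat capacity curve.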

Data set [4] deals with Peptidyl-prolyl cis-trans isomerase FKBP1A (Homo sapiens, UniProt P62942). Kind of data set: Binding affinity to N-terminal 6His-SUMO-tagged human full length FKBP12 expressed in Escherichia coli BL21 (DE3) cells assessed as change in melting temperature at 40 uM by differential scanning […] analysis. Summed up: as §1
Chain of Peptidyl-prolyl cis-trans isomerase FKBP1A (P62942 whole entry, the tested form may be a part): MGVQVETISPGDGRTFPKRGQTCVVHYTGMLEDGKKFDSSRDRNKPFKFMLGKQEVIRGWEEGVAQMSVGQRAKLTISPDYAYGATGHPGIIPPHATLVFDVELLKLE
In data set [5] the test system is Plasmodium falciparum. Kind of data set: Covalent binding affinity to N-terminal 6His-SUMO-tagged Plasmodium falciparum FKBP35 binding domain (FBD35) (Q5-A128) expressed in Escherichia coli BL21 (DE3) cells assessed as binding at C106 position by mass spectrometry. Summed up: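 Protein-compound reaction mixture saved in parallel with DSC. Denatured in urea/NaCl in 50 mM Tris pH 8.0, reduced with TCEP at 37 °C for 60 min, free thiols alkylated with iodoacetamide at RT in the dark for 30 min. Digested with chymotrypsin (1:100 molar) overnight at 37 °C, quenched with formic acid. Peptides resolved on C18 UPLC at 45 °C and analyzed by Q Exactive HF MS.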

Data set [6] relates to Plasmodium falciparum. Kind of data set: Antiplasmodial activity against blood stage of Plasmodium falciparum 3D7 assessed as parasite growth inhibition. The format is functional, organism-based.

For the molecule `C=CC[C@@H]1/C=C(\C)C[C@H](C)C[C@H](OC)[C@H]2O[C@@](O)(C(=O)C(=O)N3CCCC[C@H]3C(=O)O[C@H](/C(C)=C/[C@@H]3CC[C@@H](O)[C@H](OC)C3)[C@H](C)[C@@H](O)CC1=O)[C@H](C)C[C@@H]2OC` [TACROLIMUS ANHYDROUS], the IC50 in data set [1] came out at 1900 nM. For `CO[C@H]1C[C@@H]2CC[C@@H](C)[C@@](O)(O2)C(=O)C(=O)N2CCCC[C@H]2C(=O)O[C@H]([C@H](C)C[C@@H]2CC[C@@H](O)[C@H](OC)C2)CC(=O)[C@H](C)/C=C(\C)[C@@H](O)[C@@H](OC)C(=O)[C@H](C)C[C@H](C)/C=C/C=C/C=C/1C` [SIROLIMUS], the concentration for half-maximal inhibition (IC50) in data set [2] was 34 nM; in data set [1] it was 2600 nM. `C=CC(=O)NCc1ccc(NC(=O)CSc2nc3cccnc3[nH]2)cc1`: the result in data set [3] was inactive. In data set [4], the Activity entry is “Not Active”. Also, the outcome in data set [5] was Active. Take `CC[C@H]1CN(Cc2ccccn2)C(=O)C2CCCC1N2S(=O)(=O)c1cc(Cl)cc(Cl)c1` (some centres undefined): the IC50 in data set [1] came out at 2300 nM. For `CCc1ccccc1NC(=O)CSc1nc2cccnc2[nH]1`, the IC50 in data set [6] was determined as 235 nM. As to `O=C(NNC(=O)C12CC3CC(CC(C3)C1)C2)c1ccncc1`, in data set [6], the IC50 turned out to be 250 nM. In the case of `CCC(=O)NCc1ccccc1NC(=O)CSc1nc2cccnc2[nH]1`, the outcome in data set [3] was inactive. In addition, the Activity result in data set [4] is on record as “Not Active”. With `C=CC(=O)NCc1ccccc1NC(=O)CSc1nc2cccnc2[nH]1`, the outcome in data set [3] was inactive. The Activity result in data set [4] is “Not Active”. The outcome in data set [5] was Active.
